Experiment [1] deals with P. aeruginosa pyoverdine, CAS absorbance 665 nm, 6 h. The experiment in a line: siderophore output inhibition in Pseudomonas aeruginosa – Chrome Azurol S readout, dry powder samples, orthogonal assay for PvdQ inhibitor project, dose response (AID 624033). In a few lines:
(§1)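 Compound dosing: 10-point twofold dilution series, top dose 125 µM; Measured by: Chrome Azurol S absorbance at 665 nm in supernatant; Schedule: 6 h compound culture, 30 °C, then 30 min CAS dye.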

Experiment in experiment [2]: as above
The following applies: P. aeruginosa pyoverdine, CAS absorbance 665 nm, 6 h. Put shortly:
as §1

One may read the AC50 as the concentration giving half of the maximal activity seen.

Calls of active or inactive are those of the source.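 Rule for the calls: active = raises 665 nm absorbance to half the iron-handling mutant's effect in both replicates, half-effect dose under 50 µM; inactive = the rest.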

As for `N#CC(c1ccc(Cl)cc1)c1cccc(C(F)(F)F)n1` (stereo unspecified), in experiment [1], the half-maximal activity concentration (AC50) was 22.9 µM.

On to `N#CC(c1ccc(F)cc1)c1cccc(C(F)(F)F)n1` (stereo unspecified), for which the AC50 in experiment [1] is 6.21 µM.

Regarding `CCCCC(C#N)c1ccc(F)cc1` (stereo unspecified), the AC50 in experiment [1] was 27.7 µM.

Regarding `N#CC(c1ccc(Cl)cc1)c1cccc(Cl)n1` (stereo unspecified), the half-maximal activity concentration (AC50) in experiment [1] is 46.4 µM. In the case of `CN(C)CCCC(C#N)c1ccc(F)cc1` (stereo unspecified), in experiment [2], the result was inactive.

With `COCCOCCC(C#N)c1ccc(F)cc1` (stereo unspecified), the result in experiment [2] was inactive. Turning to `N#CC(c1cccc(Cl)n1)c1ccc(Cl)cc1F` (stereo unspecified), the half-maximal activity concentration (AC50) in experiment [1] was 30.7 µM. Still for that read-out and setting: the value for `N#CC(c1cccc(C(F)(F)F)n1)c1ccc(Cl)cc1F` (stereo unspecified) was 14.6 µM; that for `N#CC(c1ccc(Cl)cc1)c1ccc(Cl)cn1` (stereo unspecified) was 17.7 µM.

For `COCCC(C#N)c1ccc(F)cc1` (stereo unspecified), the result in experiment [2] was inactive. `N#CC(c1ccc(Cl)cc1)c1ncccc1Cl` (stereo unspecified): in experiment [1], the AC50 was 48.3 µM.

Source of the values: PubChem BioAssay AID624033 (Broad Institute, 2012).
